Reference: ChEMBL document CHEMBL1129445 (J Med Chem, 1996)

Tests used:
[1] = biological target: T1, Inosine-5'-monophosphate dehydrogenase 2 (Homo sapiens, UniProt P12268); test: Inhibition of human recombinant type II Inosine Monophosphate Dehydrogenase at 100 uM
Method in brief: (§1)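 Reactions are run either at pH 7.4 (0.1 M K phosphate, 0.5 M KCl, 3 mM EDTA, 10 μg/mL BSA) or at pH 8.0 (0.1 M Tris-HCl, 0.1 M KCl, 3 mM EDTA, 100 μg/mL BSA). DMSO ≤10%, compounds tested up to 100 μM. IC50 from fit of fractional activity = V0/[(I/IC50)^n + 1].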

Homo sapiens [2] = species: Homo sapiens; test: Inhibition of human Lymphocyte proliferation. The IC50 values were determined by interpolation using the cubic spline determination at 10 uM; format: functional
Method in brief: (§2)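 Human PBMC are isolated on Ficoll from heparinized blood and plated at 2 × 10^5 cells/well in RPMI-1640 with 5% FCS. Cells are stimulated with PHA (10 μg/mL final) and given compound at time 0, at 4-6 concentrations between 0.001 and 20 μM (tested to 10 μM). Cultures run in quadruplicate for 72 h at 37 °C, 7% CO2, with [3H]thymidine (0.5 μCi/well) for the last 6 h. IC50 by cubic-spline interpolation of the means.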

Mus musculus [3] = test: Tested for the inhibition of murine PFC response at 12.5 mg/kg dose; format: functional
[4] = biological target: T1, Inosine-5'-monophosphate dehydrogenase 2; test: Inhibition of human recombinant inosine monophosphate dehydrogenase type II.; method in brief: as §1
Mus musculus [5] = test: Tested for the inhibition of murine PFC response at 100 mg/kg dose; format: functional
Homo sapiens [6] = species: Homo sapiens; test: Inhibition of human Lymphocyte proliferation. The IC50 values were determined by interpolation using cubic spline determination.; format: functional; method in brief: as §2
Mus musculus [7] = test: Tested for the inhibition of murine PFC response at 25 mg/kg dose; format: functional
[8] = biological target: T1, Inosine-5'-monophosphate dehydrogenase 2; test: Inhibition of human recombinant type II Inosine Monophosphate Dehydrogenase. at pH 8.0
Method in brief: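 Recombinant human type II IMPDH (12.5-25 pmol) in 0.1 M Tris-HCl pH 8.0, 0.1 M KCl, 3 mM EDTA, 100 μg/mL BSA. […] IC50 fitted with a Hill equation, fractional activity = V0/[(I/IC50)^n + 1].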

Mus musculus [9] = test: Tested for the inhibition of murine PFC response at 50 mg/kg dose; format: functional
Mus musculus [10] = species: Mus musculus; test: Compound was tested for its % Inhibition of Murine PFC response in Mice; format: functional
Mus musculus [11] = species: Mus musculus; test: Effective dose was measured in mice as concentration required to inhibit 50% inhibition of Murine PFC response; format: functional
Method in brief: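 Jerne plaque assay in female C3H or CD-1 mice immunized ip with SRBC on day 0, with oral daily dosing over the next 4 days. Splenic PFC per 10^6 WBC counted on day 4. ED50 read graphically from the dose-inhibition data.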

Mus musculus [12] = test: Tested for the inhibition of murine PFC response at 6.25 mg/kg dose; format: functional

| Compound | IC50 [4] [nM] | IC50 (Homo sapiens [6]) [nM] | also measured |
| --- | --- | --- | --- |
| COc1c(C)c(C)c(C#N)c(Cl)c1C/C=C(\C)CCC(=O)O |  |  | IC50 [1]: 681 nM; IC50 (Homo sapiens [2]): > 10 µM |
| COc1c(C/C=C(\C)CCC(=O)O)cc(Br)c(C)c1C |  |  | IC50 [1]: 795 nM; IC50 (Homo sapiens [2]): > 10 µM |
| COc1c(C)c(C)c(Cl)c(Cl)c1C/C=C(\C)CCC(=O)O |  |  | IC50 [1]: 557 nM; IC50 (Homo sapiens [2]): > 10 µM |
| COc1c(C)c(C)c(F)c(F)c1C/C=C(\C)CCC(=O)O |  |  | IC50 [1]: 1380 nM; IC50 (Homo sapiens [2]): > 10 µM |
| CCOc1c(C)c2c(c(O)c1C/C=C(\C)CCC(=O)O)C(=O)OC2 |  | 430 | IC50 [8]: 89.8 nM |
| C/C(=C\Cc1c(C)c(C)c2c(c1O)C(=O)OC2)CCC(=O)O |  | 250 | IC50 [8]: 18.6 nM; inhibition in vivo at 50 mg/kg (Mus musculus [9]): 45% |
| COc1c(C)c(C)c([N+](=O)[O-])c(N)c1C/C=C(\C)CCC(=O)O | 465 | 2800 |  |
| COc1c(C)c(C)c(Cl)c(C)c1C/C=C(\C)CCC(=O)O |  |  | IC50 [1]: 1700 nM; IC50 (Homo sapiens [2]): > 10 µM |
| C/C(=C\Cc1c(N)cc(C)c(C)c1C)CCC(=O)O | 90800 |  |  |
| COc1c(C/C=C(\C)CCC(=O)O)c(O)c2c(c1C(N)=O)COC2=O |  | > 10000 | IC50 [8]: > 100000 nM |
| C/C(=C\Cc1c(C)c(C)c(C)c([N+](=O)[O-])c1O)CCC(=O)O | 289 | 3200 |  |
| C/C(=C\Cc1c(O)c2c(c(C)c1C(N)=O)COC2=O)CCC(=O)O | 231 | > 10000 |  |
| C/C(=C\Cc1cc(C)c2c(c1O)C(=O)OC2)CCC(=O)O |  |  | IC50 [8]: 6960 nM |
| COc1c(C/C=C(\C)CCC(=O)O)cc(S(C)=O)c(C)c1C (centres undefined) |  |  | IC50 [1]: > 100000 nM; IC50 (Homo sapiens [2]): > 10 µM |
| COc1c(C/C=C(\C)CCC(=O)O)c(O)c2c(c1OC)COC2=O |  | 130 | IC50 [8]: 126 nM; Inhibition (Mus musculus [10]): 49% |
| COc1cc(C/C=C(\C)CCC(=O)O)c(OC)c(C)c1C | 50000 |  |  |
| COc1c(C/C=C(\C)CCC(=O)O)cc(Cl)c(C)c1C | 537 | 6700 |  |
| COc1c(C)c2c(c(O)c1C/C=C(\C)CCC(=O)O)C(=O)OCC2 |  | 8600 | IC50 [8]: 644 nM |
| COc1c(C/C=C(\C)CCC(=O)O)cc(SC)c(C)c1C |  |  | IC50 [1]: 52300 nM; IC50 (Homo sapiens [2]): > 10 µM |
| COc1c(C/C=C(\C)CCC(=O)O)cc(N)c(C)c1C | 17000 |  |  |
| COc1c(C)c2c(c(O)c1C/C=C(\C)CCC(=O)O)C(=O)OC2 [MYCOPHENOLIC ACID] |  | 58 | ED50 (Mus musculus [11]): 33 mg/kg; inhibition in vivo at 12.5 mg/kg (Mus musculus [3]): 20%; inhibition in vivo at 50 mg/kg (Mus musculus [9]): 81%; inhibition in vivo at 6.25 mg/kg (Mus musculus [12]): 16%; inhibition in vivo at 25 mg/kg (Mus musculus [7]): 36% |
| COc1c(C)c(C)c(Br)c(Cl)c1C/C=C(\C)CCC(=O)O |  |  | IC50 [1]: 1040 nM; IC50 (Homo sapiens [2]): > 10 µM |
| C/C(=C\Cc1c(O)c(C)c2c(c1O)C(=O)OC2)CCC(=O)O | 87.7 | > 10000 |  |
| COc1c(C/C=C(\C)CCC(=O)O)cc(C#N)c(C)c1C | 1600 |  |  |

Continued, in another order:

| IC50 [4] [nM] | Compound | IC50 (Homo sapiens [6]) [nM] | also measured |
| --- | --- | --- | --- |
| 33.5 | COc1c(C)c(C)c(Cl)c(O)c1C/C=C(\C)CCC(=O)O | 200 | inhibition in vivo at 12.5 mg/kg (Mus musculus [3]): 0%; inhibition in vivo at 100 mg/kg (Mus musculus [5]): 83%; inhibition in vivo at 25 mg/kg (Mus musculus [7]): 0% |
| 36.7 | COc1c(C)c(C)c(Br)c(O)c1C/C=C(\C)CCC(=O)O | 280 | inhibition in vivo at 100 mg/kg (Mus musculus [5]): 5% |
| 959 | COc1c(C)c(C)c(C)c(O)c1C/C=C(\C)CCC(=O)O | 3700 |  |
| 592 | COc1c(C)c(C)c(I)c(O)c1C/C=C(\C)CCC(=O)O | 4900 |  |
| 1080 | COc1c(C)c(C)c(F)c(O)c1C/C=C(\C)CCC(=O)O | 4100 |  |
| 69.3 | C/C(=C\Cc1c(C)c(C)c(C)c(Cl)c1O)CCC(=O)O | 360 |  |
| 620 | C/C(=C\Cc1c(C)c(C)c(C)c(Br)c1O)CCC(=O)O | 1650 |  |
| 534 | COc1c(C)c(C)c(C#N)c(O)c1C/C=C(\C)CCC(=O)O | 1700 |  |
